Laboratory results: ChEMBL document CHEMBL1122612, “7-(Ethoxycarbonyl)-6,8-dimethyl-2-phenyl-1(2H)-phthalazinone derivatives: synthesis and inhibitory effects on platelet aggregation” (J Med Chem, 1984)
pEC50, pIC50: −log10 of the molar value.

test system: not listed separately; test: Inhibition of human platelet cAMP Phosphodiesterase; type: functional; details: not given
How it was run: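 Low-Km cAMP phosphodiesterase from human platelets, prepared and assayed per an earlier method. Result expressed as IC50, the μM concentration inhibiting enzyme activity by 50%.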

| pIC50 | Structure (SMILES) |
| --- | --- |
| 4.47 | CCOC(=O)c1c(C)cc2cnn(-c3ccccc3Cl)c(=O)c2c1C |
| 5.00 | CCOC(=O)c1c(C)cc2cnn(-c3ccccc3)c(=O)c2c1C |

| Structure (SMILES) | pIC50 |
| --- | --- |
| COc1ccc(Cc2nccc3cc(OC)c(OC)cc23)cc1OC [PAPAVERINE] | 6.26 |

organism: Oryctolagus cuniculus; test: Inhibition of arachidonic acid induced platelet aggregation in rabbit platelet rich plasma, range 5-10; type: functional; details: read-out: ED50 (the source's name)
How it was run: (§1)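 Rabbit blood drawn from the carotid artery (pentobarbital anaesthesia, 35 mg/kg iv) into 3.8% sodium citrate (1/10 volume). PRP obtained by spinning at 150g for 15 min; 3.5-4.5 × 10^5 platelets/μL. Compound in Me2SO (≤0.5% final) preincubated 3 min at 37 °C with 1200 rpm stirring. Aggregation then started with 137 μM AA (final) and read turbidimetrically. Inhibition = maximum deflection relative to vehicle; ED50 range from three experiments.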

| pEC50 | Structure (SMILES) |
| --- | --- |
| 5.30 | CCOC(=O)c1c(C)cc2cnn(-c3ccc(OC)cc3)c(=O)c2c1C |
| 5.30 | CCOC(=O)c1c(C)cc2cnn(-c3ccccc3C)c(=O)c2c1C |

organism: Oryctolagus cuniculus; test: Inhibition of arachidonic acid induced platelet aggregation in rabbit platelet rich plasma, range 50-100; type: functional; details: read-out: ED50 (the source's name); how it was run: as §1

| pEC50 | Structure (SMILES) |
| --- | --- |
| 4.30 | CCOC(=O)c1c(C)cc2cnn(-c3cccc(C)c3)c(=O)c2c1C |

organism: Oryctolagus cuniculus; test: Inhibition of arachidonic acid induced platelet aggregation in rabbit platelet rich plasma, range 2-5; type: functional; details: read-out: ED50 (the source's name); how it was run: as §1

| pEC50 | Structure (SMILES) |
| --- | --- |
| 5.70 | CCOC(=O)c1c(C)cc2cnn(-c3ccccc3F)c(=O)c2c1C |
| 5.70 | CCOC(=O)c1c(C)cc2cnn(-c3ccccc3Cl)c(=O)c2c1C |
| 5.70 | CCOC(=O)c1c(C)cc2cnn(-c3ccc(N)cc3)c(=O)c2c1C |
| 5.70 | CCOC(=O)c1c(C)cc2cnn(-c3ccccc3)c(=O)c2c1C |

organism: Oryctolagus cuniculus; test: Inhibition of arachidonic acid induced platelet aggregation in rabbit platelet rich plasma; type: functional; details: read-out: ED50 (the source's name); how it was run: as §1

| pEC50 | Structure (SMILES) |
| --- | --- |
| ≤ 4.00 | COc1ccc(-n2ncc3cc(OC)c(OC)cc3c2=O)cc1OC |
| ≤ 4.30 | CCOC(=O)c1ccc(-n2ncc3cc(C)c(C(=O)OCC)c(C)c3c2=O)cc1 |
| ≤ 4.30 | CCOC(=O)c1c(C)cc2cnn(-c3ccc(NC(C)=O)cc3)c(=O)c2c1C |
| ≤ 4.00 | COc1cc2cnn(-c3ccccc3)c(=O)c2cc1OC |
| ≤ 4.00 | COc1ccc(-n2ncc3cc(OC)c(OC)cc3c2=O)cc1 |
| ≤ 4.30 | CCOC(=O)c1c(C)cc2cnn(-c3ccc(S(C)(=O)=O)cc3)c(=O)c2c1C |
| ≤ 4.30 | CCOC(=O)c1c(C)cc2cnn(-c3ccc(F)cc3)c(=O)c2c1C |
| ≤ 4.30 | CCOC(=O)c1c(C)cc2cnn(-c3ccc(OC)c(OC)c3)c(=O)c2c1C |
| ≤ 4.30 | CCOC(=O)c1c(C)cc2cnn(-c3ccc([N+](=O)[O-])cc3)c(=O)c2c1C |
| ≤ 4.30 | CCOC(=O)c1c(C)cc2cnn(-c3ccc(C(=O)O)cc3)c(=O)c2c1C |
| ≤ 4.30 | CCOC(=O)c1c(C)cc2cnn(-c3cccc(OC)c3)c(=O)c2c1C |
| ≤ 4.00 | COc1cc2cnn(-c3ccccc3Cl)c(=O)c2cc1OC |
| ≤ 4.30 | CCOC(=O)c1c(C)cc2cnn(-c3ccc(C)c(Cl)c3)c(=O)c2c1C |

organism: Oryctolagus cuniculus; test: Inhibition of arachidonic acid induced platelet aggregation in rabbit platelet rich plasma, range 25-50; type: functional; details: read-out: ED50 (the source's name); how it was run: as §1

| pEC50 | Structure (SMILES) |
| --- | --- |
| 4.60 | CCOC(=O)c1c(C)cc2cnn(-c3ccc(O)cc3)c(=O)c2c1C |
| 4.60 | CCOC(=O)c1c(C)cc2cnn(-c3ccc(C)cc3)c(=O)c2c1C |
